Experimental data from publication PMC5741288 (Pain Reports, 2016).
Entries after “also recorded” stand apart in the source; their conditions may differ.

Key:
[1] = Plasma pharmacokinetics after single oral dose; format: in vivo, healthy men; settings: for Tmax / half-life: male, human, plasma; for Tmax: Median tmax
Summary of the method: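 After a fast of at least 10 h, single oral tablets were given semirecumbent with 240 mL water (part 1: 1–225 mg; part 2: 10, 50 mg). Plasma was assayed by validated LC-MS/MS over 1–1000 ng/mL (LLOQ 1 ng/mL). Noncompartmental analysis used actual times. Cmax and tmax were taken by inspection, t1/2 = 0.693/λz, CL/F = dose/AUC∞, and Vz/F = D/(λz × AUC∞).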

capsaicin-induced flare = assay: Capsaicin-induced flare area and intensity in humans; format: in vivo, healthy men
Summary of the method: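 Part 2 was a double-blind, 3-way crossover of single oral test compound (10 or 50 mg) or placebo tablets after an overnight fast. Capsaicin cream (0.075% w/w) stayed on the forearm for 30 min. Laser Doppler scans were taken before and after, at predose, 4 h and 144 h postdose. Flare area counted pixels with flux above the 95th percentile (mean + 2 SD) of baseline. Intensity was taken as relative flux.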

SMILES: CC(C)(O)c1ccccc1-c1ccc2[nH]c(/C=C/c3ccc(C(F)(F)F)cc3)nc2c1 [JNJ-39439335, trans-2-(2-{2-[2-(4-Trifluoromethyl-phenyl)-vinyl]-1H-benzimidazol-5-yl}-phenyl)-propan-2-ol]
- Dose proportionality of exposure (Cmax, AUC∞) ([1]; doses of 1 to 225 mg): less than dose-proportional increase in exposure
- Tmax ([1]; oral, 50 mg, part 2, 10 and 50 mg, tablet, fasted): ~3 h
- half-life ([1]; oral, Mean elimination half-life, part 1, doses of 1 to 225 mg): 29.9 to 85.9 h
- Tmax ([1]; oral, across the dose range administered (discussion)): 2 to 4.5 h
- Tmax ([1]; oral, part 1, doses of 1 to 225 mg, tablet, fasted): 2.02 to 4.44 h
- half-life ([1]; po, Terminal phase half-life, single oral doses): 30 to 86 h
- Plasma concentration giving maximum effect on flare area and flare intensity (capsaicin-induced flare; 4-hour postdose): ≥ 90 ng/mL
- Plasma concentration giving maximum effect on flare area and flare intensity (capsaicin-induced flare; 144-hour postdose): > 5 ng/mL
- Capsaicin-induced flare intensity and flare area (capsaicin-induced flare; part 2, 10 and 50 mg, 4- and 144-hour postdose): dose-related reduction
- Capsaicin-induced flare area and flare intensity (capsaicin-induced flare; part 2, 50-mg dose, 144 hours postdose): complete blocking; also recorded: completely blocked
